Most compounds without a hit are left out; they make up all but 2.6% or so of the library.
SENP8 block-1: SENP8 protease inhibitors, primary screen, biochemical, luminescence; inhibition, % at 10 µM; purified SENP8, Z-RLRGG-aminoluciferin cleavage; 330,000 tested, 1.2% active; Sentrin-specific protease 8 (Homo sapiens), Q96LD8; in the data active means inhibition above about 50%
Target sequence (Q96LD8 whole entry, looked up): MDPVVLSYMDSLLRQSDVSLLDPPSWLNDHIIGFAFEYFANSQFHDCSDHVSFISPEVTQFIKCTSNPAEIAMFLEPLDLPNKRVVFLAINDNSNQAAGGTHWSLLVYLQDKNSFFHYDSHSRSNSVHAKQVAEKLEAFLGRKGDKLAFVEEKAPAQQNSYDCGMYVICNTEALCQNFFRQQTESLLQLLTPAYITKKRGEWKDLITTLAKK
Platelet DG rel: inhibitors of platelet dense granule secretion, primary screen, cell-based, MLPCN, human platelets | human platelet-rich plasma, SFLLRN dense granule ATP release, luminescence | inhibition, %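 (compounds screened at 7.5 µM in platelet-rich plasma)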 | 300,000 tested, 0.22% active;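 active means mean replicate score, as percent of positive control, at or above 50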
SENP7 block: SENP7 protease inhibitors, primary screen, biochemical, luminescence, uHTS. Sentrin-specific protease 7 (Homo sapiens), Q9BQF6. inhibition, % at 5 µM. recombinant SENP7, Z-RLRGG-aminoluciferin luminescence, 40 min. 330,000 tested, 1.5% active;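 active means inhibition above about 50% at the single test dose, limit read from the data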
SENP1 inh: human SENP1 catalytic domain inhibitors, primary screen, biochemical, FRET, uHTS; Sentrin-specific protease 1 (Homo sapiens), Q9P0U3; inhibition, % at 10 µM; 360,000 tested, 0.21% active; recombinant SENP1 catalytic domain, CyPet-SUMO1-YPet FRET cleavage;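 active means inhibition at least 30% at 10 µM, raw YFP signal under a set limit, fluorescence ratio 0.5 to 1.5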
Target sequence (Q9P0U3 419-644 limits assumed): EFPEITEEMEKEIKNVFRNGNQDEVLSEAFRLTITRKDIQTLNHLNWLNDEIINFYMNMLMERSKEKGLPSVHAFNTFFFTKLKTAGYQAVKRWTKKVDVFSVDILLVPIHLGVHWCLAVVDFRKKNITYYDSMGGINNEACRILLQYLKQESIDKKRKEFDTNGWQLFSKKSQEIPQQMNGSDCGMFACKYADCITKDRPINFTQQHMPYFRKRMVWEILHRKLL
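Test system: human SENP1 catalytic domain; medium: Tris pH 8 buffer plus EDTA, NaCl, BME, BSA, NP40, catalase; incubation: 50 min reaction at room temperature; technique: FRET, CFP and YFP emission; controls: no-enzyme low control and enzyme-plus-DMSO high control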
SENP8 block-2: human SENP8 protease inhibitors, primary screen, biochemical, fluorescence, Nedd8 protein substrate, uHTS; Sentrin-specific protease 8 (Homo sapiens), Q96LD8; recombinant SENP8; inhibition, % at 20 µM; 360,000 tested, 0.64% active; AID 602440, 2012; in the data active means inhibition mostly above about 40%, no sharp cut-off; inactive means mostly below about 27%
SENP6 block: SENP6 protease inhibitors, primary screen, biochemical, luminescence, uHTS; Sentrin-specific protease 6 (Homo sapiens), Q9GZR1; Recombinant SENP6 catalytic domain, aminoluciferin luminescence; inhibition, % at 10 µM; 330,000 tested, 1.8% active;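 active means inhibition above about 50% at the single tested dose, limit read from the data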
Hits are given with their value; . = inactive; / = no result shown.

SMILES	SENP8 block-1	Platelet DG rel	SENP7 block	SENP1 inh	SENP8 block-2	SENP6 block
CN1C(=O)/C(=C\c2ccc(N3CCCCC3)o2)C(=O)NC1=S	.	.	.	87.8	.	.
O=P1(c2ccccc2)Nc2ccccc2N1c1ccccc1 (stereo unspecified)	/	/	/	.	.	/
CN1/C(=C\C=C\C2=[N+](C)c3ccc4ccccc4c3C2(C)C)C(C)(C)c2ccccc21	.	/	.	/	/	58.9
C=CCN1C(=O)/C(=C\c2ccc(N3CCOCC3)o2)C(=O)NC1=S	.	.	.	40.0	.	.
CC(C)C[C@H]1COc2cc(N3CCN(C)CC3)ccc2S(=O)(=O)N1	/	/	/	.	.	/
CCN1/C(=C/C=C/C2=[N+](CC)c3ccccc3C2(C)C)C(C)(C)c2ccccc21	/	/	/	76.5	41.2	/
O=C(NCCN1CCC2(CC1)C(=O)NCN2c1cccc(F)c1)c1ccc2ccccc2c1	/	/	/	.	.	/
CCOC(=O)[C@]12Cc3cc(C)ccc3[C@H]1N(C(C)C)C(=O)c1ccccc12	/	/	/	.	.	/
O=c1[nH]c2ccccc2n1C1CCN(C(c2cc3ccccc3o2)c2nnnn2-c2ccc3c(c2)OCCO3)CC1 (stereo unspecified)	/	/	/	.	.	/
CCCCn1c(N)c(C(=O)OCCOC)c2nc3ccccc3nc21	.	.	.	.	.	.
CNC(=O)Oc1ccc(-c2cn3cc(C)ccc3n2)cc1	66.6	.	79.3	.	.	81.0
CC(C)CCOC(=O)c1c(N)n(CC2CCCO2)c2nc3ccccc3nc12 (stereo unspecified)	.	.	.	.	.	.
CN1/C(=C\C=C2C(=O)NC(=O)NC2=O)C(C)(C)c2ccccc21	.	.	.	.	.	.
CCN(CCO)c1ccc(N=Cc2c(O)n(C)c(=S)[nH]c2=O)cc1	.	.	54.3	.	55.3	.
c1cncc(C2Nc3cccc4cccc(c34)N2)c1	.	.	.	.	52.3	.
CC(Cc1ccccc1Sc1ccc(O)cc1)N(C)C (stereo unspecified)	.	.	.	.	.	.
CCn1nc(-c2ccccc2)nc2c(=O)n(C)c(=O)nc1-2	91.8	.	96.2	.	.	88.9
O=C1CCCC2=C1C(c1cccnc1)Nc1ccccc1N2 (stereo unspecified)	.	.	.	.	.	.
C=CCN1C(=O)NC(=O)/C(=C/c2c(CCN(C)C(=O)c3ccccc3)cc3c(c2OC)OCO3)C1=O	.	.	.	.	54.1	.
COc1ccc(NC2Oc3cc4c(cc3C(c3cc(OC)c(OC)c(OC)c3)C2C)OCO4)cc1 (stereo unspecified)	/	/	/	.	52.4	/
Nc1ccccc1C(=O)OCC(=O)c1ccc2c(c1)OCCO2	94.8	.	98.5	.	.	95.4
COc1cc(O)c(C(=O)O)c(-c2cc(O)c(O)cc2C)c1	.	.	.	.	65.8	.
COc1cc(C2c3cc4c(cc3CC3COC(=O)C32)OCO4)cc(OC)c1OC (stereo unspecified)	.	/	.	.	.	.
CC(N)Cc1ccccc1Sc1ccc(O)cc1 (stereo unspecified)	.	75.6	.	/	/	.
Cc1nc2c(=O)n(C)c(=O)nc-2n(C)n1	96.4	.	96.0	48.8	131.7	86.9
SMILES	SENP8 block-1	Platelet DG rel	SENP7 block	SENP1 inh	SENP8 block-2	SENP6 block
CN1C(=O)/C(=C/c2ccc(N3CCCCCC3)o2)C(=O)NC1=S	.	.	.	81.4	.	.
COc1ccc(CN2CCNCC2)cc1	.	.	.	.	.	.
CN1/C(=C\C=Nc2ccccc2)C(C)(C)c2ccccc21	.	.	.	.	.	.
CC(=O)NC1=C(N2CC2C)C(=O)C(NC(C)=O)=C(N2CC2C)C1=O (stereo unspecified)	/	/	/	.	64.9	/
C[C@H]1CN([C@@H](C)CO)C(=O)CCCn2nncc2CO[C@@H]1CN(C)C(=O)Oc1ccccc1	/	/	/	.	.	/
CC(C)c1ccc(N=Nc2c(O)[nH]c(=O)[nH]c2=O)cc1	.	.	.	.	.	.

Compound activity as filed in PubChem BioAssay.
